Laboratory results from ChEMBL document CHEMBL1155924, “Achieving multi-isoform PI3K inhibition in a series of substituted 3,4-dihydro-2H-benzo[1,4]oxazines” (Bioorg Med Chem Lett, 2008).
Activity calls are given as the source filed them. The rule behind the calls is not given here.

Assays:
[1] = target: T1, Phosphatidylinositol 4,5-bisphosphate 3-kinase catalytic subunit delta isoform (Homo sapiens, UniProt O00329); assay: Inhibition of PI3K delta
T1 sequence (O00329 whole entry): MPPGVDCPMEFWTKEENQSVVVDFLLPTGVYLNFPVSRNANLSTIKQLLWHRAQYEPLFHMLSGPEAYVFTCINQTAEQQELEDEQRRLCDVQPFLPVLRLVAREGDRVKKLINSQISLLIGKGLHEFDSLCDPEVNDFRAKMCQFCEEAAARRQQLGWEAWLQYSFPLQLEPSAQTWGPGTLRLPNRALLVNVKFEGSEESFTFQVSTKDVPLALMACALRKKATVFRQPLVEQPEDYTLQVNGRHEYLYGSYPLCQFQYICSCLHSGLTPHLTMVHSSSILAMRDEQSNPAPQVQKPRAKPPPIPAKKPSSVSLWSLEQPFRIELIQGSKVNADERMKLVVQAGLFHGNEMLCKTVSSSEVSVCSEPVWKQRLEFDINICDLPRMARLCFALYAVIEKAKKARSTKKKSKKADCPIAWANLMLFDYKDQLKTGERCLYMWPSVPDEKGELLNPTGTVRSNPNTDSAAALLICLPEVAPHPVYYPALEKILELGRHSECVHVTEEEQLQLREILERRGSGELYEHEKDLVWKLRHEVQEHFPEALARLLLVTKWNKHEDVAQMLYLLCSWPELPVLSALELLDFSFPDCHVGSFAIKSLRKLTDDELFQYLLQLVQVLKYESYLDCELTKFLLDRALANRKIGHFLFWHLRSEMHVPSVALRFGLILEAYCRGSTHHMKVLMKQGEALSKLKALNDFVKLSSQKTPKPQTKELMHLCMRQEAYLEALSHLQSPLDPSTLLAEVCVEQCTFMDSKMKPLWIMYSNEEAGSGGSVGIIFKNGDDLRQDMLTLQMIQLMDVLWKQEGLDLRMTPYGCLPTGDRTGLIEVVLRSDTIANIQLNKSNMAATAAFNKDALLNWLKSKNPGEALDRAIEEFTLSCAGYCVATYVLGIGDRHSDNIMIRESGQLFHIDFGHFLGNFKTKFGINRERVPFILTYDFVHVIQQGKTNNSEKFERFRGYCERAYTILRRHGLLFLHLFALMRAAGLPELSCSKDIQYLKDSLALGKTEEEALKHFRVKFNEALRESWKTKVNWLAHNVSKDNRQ

[2] = target: Phosphatidylinositol 4,5-bisphosphate 3-kinase catalytic subunit gamma isoform (Homo sapiens, UniProt P48736); assay: Inhibition of PI3K gamma
[3] = target: Phosphatidylinositol 4,5-bisphosphate 3-kinase catalytic subunit alpha isoform (Homo sapiens, UniProt P42336); assay: Inhibition of PI3K alpha
[4] = target: Phosphatidylinositol 4,5-bisphosphate 3-kinase catalytic subunit beta isoform (Homo sapiens, UniProt P42338); assay: Inhibition of PI3K beta
Homo sapiens = species: Homo sapiens; assay: Selectivity for human PI3K gamma over human PI3K delta
[5] = target: T2, Testis-specific serine/threonine-protein kinase 1 (Homo sapiens) (UniProt Q9BXA7); assay: Inhibition of TSSK1 at 10 uM
T2 sequence (whole entry): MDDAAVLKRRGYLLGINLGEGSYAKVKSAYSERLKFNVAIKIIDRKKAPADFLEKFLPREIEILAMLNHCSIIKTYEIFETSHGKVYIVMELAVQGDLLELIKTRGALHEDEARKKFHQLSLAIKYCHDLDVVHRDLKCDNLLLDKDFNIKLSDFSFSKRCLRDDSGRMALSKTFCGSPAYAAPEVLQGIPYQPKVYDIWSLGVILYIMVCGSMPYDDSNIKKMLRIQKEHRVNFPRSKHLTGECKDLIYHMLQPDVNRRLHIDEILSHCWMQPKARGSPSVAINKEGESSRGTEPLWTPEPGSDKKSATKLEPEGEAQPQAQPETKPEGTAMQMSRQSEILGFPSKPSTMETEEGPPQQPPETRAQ

[6] = target: Serine/threonine-protein kinase pim-1 (Homo sapiens) (UniProt P11309); assay: Inhibition of PIM1 at 10 uM
[7] = Inhibition of CaMK2 at 10 uM
[8] = Inhibition of CK1 at 10 uM
[9] = target: T3, Serine/threonine-protein kinase mTOR (Homo sapiens, UniProt P42345); assay: Inhibition of mTOR at 10 uM
Neutrophil = assay: Inhibition of fMLP-stimulated superoxide production in TNF alpha-primed human neutrophils by spectrophotometry; format: functional, cell-based
Method in brief: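 Human neutrophils were primed with TNFα and stimulated with fMLP, and cellular superoxide production was monitored. Inhibition values are quoted in nM.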

[10] = Clearance in rat microsomes assessed per mg of protein at 0.5 uM; format: ADME, Liver, Microsome; conditions: for microsomal CLint at 0.5 µM: liver microsomes
[11] = Clearance in human microsomes assessed per mg of protein at 0.5 uM; format: ADME, Microsome
Hepatocyte = assay: Clearance in rat hepatocyte assessed per mg of protein at 2 uM; format: ADME, cell-based, Liver; conditions: hepatocytes
[12] = Cmax in Han-Wistar rat at 3 mg/kg, po; format: ADME, organism-based; parameters: dose 3 mg/kg, route oral; conditions: in vivo
Method in brief: (§1)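 Male-or-unspecified Han–Wistar rats were given a single oral dose of 3 mg/kg. Plasma Cmax is reported in ng/mL and AUC in ng h/mL.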

[13] = AUC in Han-Wistar rat at 3 mg/kg, po; format: ADME, organism-based; parameters: dose 3 mg/kg, route oral; conditions: plasma; method in brief: as §1
Rattus norvegicus = assay: Inhibition of anti-CD3-induced IL2 release in po dosed Lewis rat blood; format: functional
Method in brief: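 Acute T-cell activation was induced by anti-CD3 antibody in male Lewis rats. Compound was given orally, and IL2 released into blood was measured. Percent inhibition of IL-2 was plotted against log dose (mg/kg) to derive ED50. Values are mean ± SEM, n = 8.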

[14] = target: T3, Serine/threonine-protein kinase mTOR; assay: Inhibition of mTOR
[15] = Oral bioavailability in Han-Wistar rat at 3 mg/kg; format: ADME, organism-based; conditions: in vivo
[16] = target: Mitogen-activated protein kinase 14 (Homo sapiens) (UniProt Q16539); assay: Inhibition of SAPK2a at 10 uM
[17] = Clearance in Han-Wistar rat at 1 mg/kg, iv; format: ADME, organism-based; parameters: dose 1 mg/kg, route intravenous; conditions: in vivo
Method in brief: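 Han–Wistar rats were dosed intravenously at 1 mg/kg. Clearance is reported in mL/min/kg.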

Phosphatidylinositol 4,5-bisphosphate 3-kinase catalytic subunit beta isoform, sequence (P42338 whole entry, canonical isoform): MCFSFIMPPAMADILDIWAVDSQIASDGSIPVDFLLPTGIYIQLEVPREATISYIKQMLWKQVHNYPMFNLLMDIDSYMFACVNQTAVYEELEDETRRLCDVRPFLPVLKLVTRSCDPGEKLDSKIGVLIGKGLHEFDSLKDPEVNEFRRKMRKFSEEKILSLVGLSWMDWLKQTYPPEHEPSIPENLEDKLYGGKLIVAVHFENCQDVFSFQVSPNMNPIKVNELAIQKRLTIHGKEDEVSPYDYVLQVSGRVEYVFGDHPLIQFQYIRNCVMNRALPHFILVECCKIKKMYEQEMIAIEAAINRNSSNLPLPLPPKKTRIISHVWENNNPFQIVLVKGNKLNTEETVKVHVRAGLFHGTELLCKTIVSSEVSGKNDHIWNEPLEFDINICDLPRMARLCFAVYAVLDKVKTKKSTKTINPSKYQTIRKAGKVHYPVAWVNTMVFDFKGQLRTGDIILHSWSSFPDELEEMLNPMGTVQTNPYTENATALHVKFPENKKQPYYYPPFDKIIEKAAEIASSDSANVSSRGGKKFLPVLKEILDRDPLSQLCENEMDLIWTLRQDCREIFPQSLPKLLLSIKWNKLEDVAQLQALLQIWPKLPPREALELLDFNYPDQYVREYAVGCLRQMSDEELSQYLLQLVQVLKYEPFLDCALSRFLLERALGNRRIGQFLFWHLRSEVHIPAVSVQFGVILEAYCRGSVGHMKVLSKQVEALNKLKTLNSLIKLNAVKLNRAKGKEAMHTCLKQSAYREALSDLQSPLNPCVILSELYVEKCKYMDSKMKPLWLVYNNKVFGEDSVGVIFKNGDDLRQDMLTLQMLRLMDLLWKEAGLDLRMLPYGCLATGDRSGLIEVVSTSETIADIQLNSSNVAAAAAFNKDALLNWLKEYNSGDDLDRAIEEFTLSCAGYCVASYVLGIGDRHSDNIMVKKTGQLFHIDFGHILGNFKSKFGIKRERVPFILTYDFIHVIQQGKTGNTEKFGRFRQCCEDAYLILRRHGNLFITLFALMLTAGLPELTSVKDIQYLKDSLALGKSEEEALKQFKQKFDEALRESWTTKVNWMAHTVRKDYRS
Phosphatidylinositol 4,5-bisphosphate 3-kinase catalytic subunit gamma isoform, sequence (P48736 whole entry, canonical isoform): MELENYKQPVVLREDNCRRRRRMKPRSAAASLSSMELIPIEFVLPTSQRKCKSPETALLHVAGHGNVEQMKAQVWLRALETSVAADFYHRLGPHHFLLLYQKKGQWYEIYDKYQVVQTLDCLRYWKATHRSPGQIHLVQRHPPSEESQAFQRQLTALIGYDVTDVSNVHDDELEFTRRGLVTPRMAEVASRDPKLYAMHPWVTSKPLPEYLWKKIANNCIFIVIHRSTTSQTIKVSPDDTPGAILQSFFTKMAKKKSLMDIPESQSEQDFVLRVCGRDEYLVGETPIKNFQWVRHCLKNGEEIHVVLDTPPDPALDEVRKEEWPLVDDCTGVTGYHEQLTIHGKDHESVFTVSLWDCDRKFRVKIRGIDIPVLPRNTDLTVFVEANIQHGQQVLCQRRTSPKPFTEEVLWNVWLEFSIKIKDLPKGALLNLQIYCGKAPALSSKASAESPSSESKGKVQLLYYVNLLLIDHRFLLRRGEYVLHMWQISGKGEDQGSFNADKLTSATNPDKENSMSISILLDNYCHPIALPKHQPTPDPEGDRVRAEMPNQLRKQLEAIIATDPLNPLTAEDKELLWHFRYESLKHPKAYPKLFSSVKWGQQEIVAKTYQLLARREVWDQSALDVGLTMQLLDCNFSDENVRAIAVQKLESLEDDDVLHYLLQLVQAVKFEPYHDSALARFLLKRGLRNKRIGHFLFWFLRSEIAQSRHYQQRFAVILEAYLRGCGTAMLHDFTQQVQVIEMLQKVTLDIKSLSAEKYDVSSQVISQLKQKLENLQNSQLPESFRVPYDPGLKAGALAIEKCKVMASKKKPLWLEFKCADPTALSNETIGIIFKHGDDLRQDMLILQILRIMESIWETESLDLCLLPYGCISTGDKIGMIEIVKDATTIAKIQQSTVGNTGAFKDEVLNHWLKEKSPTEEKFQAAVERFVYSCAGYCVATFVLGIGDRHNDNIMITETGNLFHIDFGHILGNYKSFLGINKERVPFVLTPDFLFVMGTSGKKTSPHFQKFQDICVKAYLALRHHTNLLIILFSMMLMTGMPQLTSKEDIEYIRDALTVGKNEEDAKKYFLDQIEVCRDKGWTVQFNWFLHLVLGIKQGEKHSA
Phosphatidylinositol 4,5-bisphosphate 3-kinase catalytic subunit alpha isoform, sequence (P42336 whole entry, canonical isoform): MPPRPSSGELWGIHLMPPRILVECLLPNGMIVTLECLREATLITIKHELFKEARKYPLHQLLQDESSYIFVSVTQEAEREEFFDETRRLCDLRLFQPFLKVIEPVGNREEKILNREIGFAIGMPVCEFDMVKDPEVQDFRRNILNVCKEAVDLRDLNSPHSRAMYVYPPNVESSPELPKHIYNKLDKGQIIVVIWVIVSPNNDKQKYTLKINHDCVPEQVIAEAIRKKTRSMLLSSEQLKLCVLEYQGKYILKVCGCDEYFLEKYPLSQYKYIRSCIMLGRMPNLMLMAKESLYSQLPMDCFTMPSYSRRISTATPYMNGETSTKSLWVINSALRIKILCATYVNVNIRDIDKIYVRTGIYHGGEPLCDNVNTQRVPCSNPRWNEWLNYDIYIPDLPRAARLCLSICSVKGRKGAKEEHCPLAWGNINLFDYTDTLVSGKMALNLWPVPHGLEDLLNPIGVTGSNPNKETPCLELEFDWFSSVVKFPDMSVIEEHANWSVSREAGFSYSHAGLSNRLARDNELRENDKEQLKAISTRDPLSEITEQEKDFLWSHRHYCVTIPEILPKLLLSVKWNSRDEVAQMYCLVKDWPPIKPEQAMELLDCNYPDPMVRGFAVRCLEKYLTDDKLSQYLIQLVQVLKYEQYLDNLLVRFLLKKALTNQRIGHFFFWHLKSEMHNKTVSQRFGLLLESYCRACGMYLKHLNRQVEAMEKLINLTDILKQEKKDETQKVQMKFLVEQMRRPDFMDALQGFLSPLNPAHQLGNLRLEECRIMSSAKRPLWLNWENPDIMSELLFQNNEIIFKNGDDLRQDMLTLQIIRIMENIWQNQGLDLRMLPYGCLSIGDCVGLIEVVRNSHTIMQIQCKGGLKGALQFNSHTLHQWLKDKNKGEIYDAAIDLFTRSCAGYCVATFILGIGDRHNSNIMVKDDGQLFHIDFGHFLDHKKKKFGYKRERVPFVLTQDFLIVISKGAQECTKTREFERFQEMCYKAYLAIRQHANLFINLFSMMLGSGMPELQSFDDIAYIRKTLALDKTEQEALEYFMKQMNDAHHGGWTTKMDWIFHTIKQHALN
Serine/threonine-protein kinase pim-1 (Homo sapiens), sequence (P11309 whole entry, looked up): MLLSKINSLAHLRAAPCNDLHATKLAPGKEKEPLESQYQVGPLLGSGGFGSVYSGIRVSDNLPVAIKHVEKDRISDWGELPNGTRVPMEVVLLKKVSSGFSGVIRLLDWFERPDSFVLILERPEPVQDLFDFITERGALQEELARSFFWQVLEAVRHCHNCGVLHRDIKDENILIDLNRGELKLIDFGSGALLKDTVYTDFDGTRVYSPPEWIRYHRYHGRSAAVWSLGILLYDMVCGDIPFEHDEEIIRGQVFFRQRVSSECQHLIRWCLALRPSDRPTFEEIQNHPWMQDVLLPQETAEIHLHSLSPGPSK
Mitogen-activated protein kinase 14 (Homo sapiens), sequence (Q16539 whole entry): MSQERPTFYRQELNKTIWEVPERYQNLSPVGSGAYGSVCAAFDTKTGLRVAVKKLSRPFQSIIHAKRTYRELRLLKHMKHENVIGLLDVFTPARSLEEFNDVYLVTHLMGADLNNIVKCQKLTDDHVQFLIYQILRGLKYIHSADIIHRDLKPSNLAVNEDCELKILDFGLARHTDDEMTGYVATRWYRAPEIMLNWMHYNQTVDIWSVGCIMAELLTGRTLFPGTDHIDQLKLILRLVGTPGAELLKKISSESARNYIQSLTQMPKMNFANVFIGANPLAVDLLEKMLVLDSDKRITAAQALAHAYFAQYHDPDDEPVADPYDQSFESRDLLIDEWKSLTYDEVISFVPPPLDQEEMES

| Compound | IC50 [1] [nM] | IC50 [2] [nM] | IC50 [3] [nM] | IC50 [4] [nM] | also measured |
| --- | --- | --- | --- | --- | --- |
| CC1(C)CC(=O)c2sc(N3CCOc4ccc(-c5ccccn5)cc43)nc2C1 | 74 | 258 | 677 | 2000 | – |
| CC1(C)Cc2nc(N3CCOc4ccccc43)sc2C(=O)N1 | 1630 | 959 | – | 1230 | fold change (FC) (Homo sapiens): 2 |
| COc1ccc2c(c1)OCCN2c1nc2c(s1)C(=O)NC(C)(C)C2 | 230 | 440 | 1130 | 1590 | – |
| CC1(C)Cc2nc(N3CCOc4cnccc43)sc2C(=O)N1 | > 20000 | – | – | – | – |
| Cc1ccc(-c2ccc3c(c2)N(c2nc4c(s2)C(=O)NC(C)(C)C4)CCO3)cn1 | 21 | 28 | 116 | 452 | inhibition [5]: > 80%; inhibition [6]: > 80%; inhibition [7]: > 80%; inhibition [8]: > 80%; Activity [9]: inactive; IC50 (Neutrophil): 57 nM; microsomal CLint at 0.5 µM [10]: 17 µL/min/mg; microsomal CLint at 0.5 µM [11]: 25 µL/min/mg; CL (Hepatocyte): 7 µL/min/mg; Cmax [12]: 649 ng/mL; AUC [13]: 2880 ng·h/mL; ED50 (Rattus norvegicus): 15 mg/kg; IC50 [14]: > 15 µM |
| CC1(C)Cc2nc(N3CCOc4c(F)cccc43)sc2C(=O)N1 | 11200 | 16800 | – | 11700 | – |
| Cn1cc(-c2ccc3c(c2)N(c2nc4c(s2)C(=O)CC(C)(C)C4)CCO3)cn1 | 49 | 52 | 294 | 336 | IC50 (Neutrophil): 44 nM; microsomal CLint at 0.5 µM [10]: 39 µL/min/mg; microsomal CLint at 0.5 µM [11]: 36 µL/min/mg; CL (Hepatocyte): 8 µL/min/mg |
| CC1(C)Cc2nc(N3CCOc4cc(F)ccc43)sc2C(=O)N1 | 783 | 357 | – | 1240 | – |
| Cc1ccc(-c2ccc3c(c2)N(c2nc4c(s2)C(=O)NC(C)(C)C4)CCO3)nn1 | – | – | – | – | Cmax [12]: 185 ng/mL; AUC [13]: 2470 ng·h/mL; bioavailability [15]: 66% |
| Cc1ccc2c(c1)OCCN2c1nc2c(s1)C(=O)NC(C)(C)C2 | 605 | 531 | – | 1620 | – |
| CC1(C)CC(=O)c2sc(N3CCOc4ncccc43)nc2C1 | 5730 | 6650 | 11300 | 5310 | – |
| CC1(C)CC(=O)c2sc(N3CCOc4ccc(-c5ccccc5)cc43)nc2C1 | 80 | 854 | 2670 | 7990 | IC50 (Neutrophil): 267 nM; clearance ([10]; microsomes, 0.5 µM): 15 µL/min/mg; clearance ([11]; 0.5 µM): 18 µL/min/mg |
| CC1(C)Cc2nc(N3CCOCC3)sc2C(=O)N1 | 722 | 5280 | 2370 | 450 | IC50 (Neutrophil): 2960 nM; microsomal CLint at 0.5 µM [11]: 1 µL/min/mg; CL (Hepatocyte): 1 µL/min/mg |
| CC1(C)CC(=O)c2sc(N3CCOc4ccc(Br)cc43)nc2C1 | 249 | 829 | 1970 | 1920 | – |
| CC1(C)CC(=O)c2sc(N3CCOc4cc(Br)ccc43)nc2C1 | 549 | 3130 | 2850 | 5340 | – |
| CC(=O)c1ccc2c(c1)N(c1nc3c(s1)C(=O)NC(C)(C)C3)CCO2 | 366 | 318 | – | 1450 | – |
| CC1(C)CC(=O)c2sc(N3CCOc4cc(-c5ccccc5)ccc43)nc2C1 | 1050 | > 20000 | > 20000 | – | – |
| CC1(C)CC(=O)c2sc(N3CCOCC3)nc2C1 | – | – | – | – | microsomal CLint at 0.5 µM [10]: 6 µL/min/mg; CL (Hepatocyte): 7 µL/min/mg |

| Compound | IC50 [1] [nM] | IC50 [2] [nM] | IC50 [3] [nM] | IC50 [4] [nM] | also measured |
| --- | --- | --- | --- | --- | --- |
| CN(C)Cc1ccc2c(c1)N(c1nc3c(s1)C(=O)NC(C)(C)C3)CCO2 | 7570 | > 20000 | > 20000 | 10300 | – |
| Cn1ccnc1-c1ccc2c(c1)N(c1nc3c(s1)C(=O)NC(C)(C)C3)CCO2 | 285 | 819 | 2900 | 3520 | – |
| CC1(C)CC(=O)c2sc(N3CCOc4ccc(-c5ccncc5)cc43)nc2C1 | 94 | 159 | 825 | 1050 | – |
| CC1(C)CC(=O)c2sc(N3CCOc4ccc(-c5cccnc5)cc43)nc2C1 | 20 | 113 | 172 | 376 | – |
| Cc1cccc2c1OCCN2c1nc2c(s1)C(=O)NC(C)(C)C2 | 15300 | – | – | – | – |
| Cc1nc(-c2ccc3c(c2)N(c2nc4c(s2)C(=O)NC(C)(C)C4)CCO3)c[nH]1 | 51 | 107 | 636 | 325 | – |
| CC1(C)Cc2nc(N3CCOc4ccc(C5CC5)cc43)sc2C(=O)N1 | 155 | 210 | – | 834 | – |
| Cc1ccc2c(c1)N(c1nc3c(s1)C(=O)NC(C)(C)C3)CCO2 | 357 | 617 | 1810 | 964 | – |
| Cc1ccc(-c2ccc3c(c2)N(c2nc4c(s2)C(=O)CC(C)(C)C4)CCO3)cn1 | 26 | 73 | 164 | 308 | microsomal CLint at 0.5 µM [10]: 25 µL/min/mg; microsomal CLint at 0.5 µM [11]: 48 µL/min/mg |
| CC1(C)Cc2nc(N3CCOc4ccc(-c5cnc[nH]5)cc43)sc2C(=O)N1 | 81 | 163 | 736 | 727 | – |
| CC1(C)Cc2nc(N3CCOc4ccc(-c5ncccn5)cc43)sc2C(=O)N1 | 123 | 189 | 791 | 623 | – |
| Cn1cc(-c2ccc3c(c2)N(c2nc4c(s2)C(=O)NC(C)(C)C4)CCO3)cn1 | – | – | – | – | inhibition [6]: > 50%; inhibition [16]: > 50%; clearance (Hepatocyte): 0 µL/min/mg; Cmax [12]: 1220 ng/mL; AUC [13]: 6160 ng·h/mL; clearance [17]: 7 mL/min/kg; bioavailability [15]: 97%; ED50 (Rattus norvegicus): 25 mg/kg |
| CC1(C)Cc2nc(N3CCOc4ccc(Br)cc43)sc2C(=O)N1 | 153 | 321 | 1110 | 1620 | – |
| CC1(C)CC(=O)c2sc(N3CCOc4ccccc43)nc2C1 | 614 | 829 | 676 | 511 | fold change (FC) (Homo sapiens): 2; IC50 (Neutrophil): 759 nM; microsomal CLint at 0.5 µM [10]: 220 µL/min/mg; microsomal CLint at 0.5 µM [11]: 47 µL/min/mg; CL (Hepatocyte): 162 µL/min/mg |
| CC1(C)Cc2nc(N3CCOc4ccc(-c5ccn[nH]5)cc43)sc2C(=O)N1 | 90 | 145 | 917 | 1470 | – |
| CC1(C)CC(=O)c2sc(N3CCOc4ccc(-c5cn[nH]c5)cc43)nc2C1 | 17 | 77 | 188 | 298 | – |
| CC1(C)Cc2nc(N3CCOc4ccc(-c5ccccc5)cc43)sc2C(=O)N1 | 50 | 80 | – | 3660 | IC50 (Neutrophil): 573 nM; microsomal CLint at 0.5 µM [10]: 39 µL/min/mg; microsomal CLint at 0.5 µM [11]: 21 µL/min/mg |
